Calls of active or inactive are those of the source. No cut-off for these calls is given here.
Tests used:
[1] = Antiproliferative activity against HMVE cells; type: functional, cell-based; conditions: Homo sapiens
[2] = Inhibition of HMVE cell proliferation at 0.5 uM relative to control; type: functional; conditions: Homo sapiens
MDA-MB-231 [3] = assay: Growth inhibition of retinoid-resistant MDA-MB-231 cells at 1 uM relative to control; type: functional; conditions: Homo sapiens
How it was run: (§1)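 Cells seeded at 2 × 10^3 per well for H292 and DU-145 (RPMI-1640, 10% FBS) or 4 × 10^3 for MDA-MB-231 (DMEM, 10% FBS), 37 °C, 6% CO2. After 24 h attachment, treated 72 h with compound in Me2SO (0.1% final); media and compound renewed at 48 h. Viable cells by MTS reduction; triplicates per concentration.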

[4] = biological target: T1, Nuclear receptor subfamily 0 group B member 2 (Homo sapiens) (UniProt Q15466); assay: Displacement of [5,5'-3H2]AHPN from recombinant human GST-SHP partner nuclear orphan receptor at 50 uM
T1 sequence (whole entry): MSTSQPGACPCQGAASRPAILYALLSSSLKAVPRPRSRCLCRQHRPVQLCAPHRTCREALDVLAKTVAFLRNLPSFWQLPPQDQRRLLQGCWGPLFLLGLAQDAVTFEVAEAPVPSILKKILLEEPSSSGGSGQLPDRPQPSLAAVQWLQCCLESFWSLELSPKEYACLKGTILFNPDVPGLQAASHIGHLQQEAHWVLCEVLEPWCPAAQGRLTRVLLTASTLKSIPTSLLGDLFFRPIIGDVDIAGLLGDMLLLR
How it was run: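 GST–human SHP fusion (150–500 ng) on glutathione-Sepharose beads preincubated on ice 45 min with unlabeled compound (50 µM final) in 0.4 mL binding buffer. [5,5′-3H2]AHPN (5 nM final) then added for 2 h at 4 °C. Beads washed, counted by scintillation directly or after elution with 50 mM NaHCO3/1% SDS.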

MDA-MB-231 [5] = assay: Growth inhibition of retinoid-resistant MDA-MB-231 cells after 72 hrs; type: functional, cell-based; conditions: Homo sapiens, MDA-MB-231, 72 h; how it was run: as §1
DU-145 [6] = assay: Growth inhibition of retinoid-resistant DU145 cells after 72 hrs; type: functional, cell-based; conditions: Homo sapiens, DU-145, 72 h; how it was run: as §1
KG-1 [7] = assay: Induction of apoptosis in retinoid-resistant KG1 cells at 1 uM after 48 hrs; type: functional, Homo sapiens
How it was run: (§2)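 Apoptotic cells scored by acridine orange staining. KG-1, HL-60R or MDA-MB-231 cells seeded in medium with 5% FBS, incubated overnight, then exposed to compound in Me2SO (0.1% final) for the stated time.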

[8] = Growth inhibition of retinoid-resistant H292 cells after 72 hrs; type: functional, cell-based; conditions: Homo sapiens, NCI-H292, 72 h; how it was run: as §1
DU-145 [9] = assay: Growth inhibition of retinoid-resistant DU145 cells at 1 uM relative to control; type: functional; conditions: Homo sapiens; how it was run: as §1
KG-1 [10] = assay: Growth inhibition of retinoid-resistant KG1 cells at 5 uM after 48 hrs; type: functional; conditions: Homo sapiens, KG-1, 48 h
How it was run: (§3)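 KG-1 cells grown in RPMI-1640 with 5% heat-inactivated FBS and gentamycin, seeded in 3 mL medium plus 5% FBS, incubated overnight. Compound then added in Me2SO (0.1% final), cells incubated for the stated time, harvested and counted by hemocytometer.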

[11] = Growth inhibition of retinoid-resistant H292 cells at 1 uM relative to control; type: functional; conditions: Homo sapiens, NCI-H292; how it was run: as §1
KG-1 [12] = assay: Induction of apoptosis in retinoid-resistant KG1 cells at 5 uM after 48 hrs; type: functional, Homo sapiens; how it was run: as §2
KG-1 [13] = assay: Inhibition of cell proliferation in retinoid-resistant KG1 cells at 1 uM after 48 hrs relative to control; type: functional; conditions: Homo sapiens, KG-1, 48 h; how it was run: as §3
F9 = assay: Induction of terminal differentiation in mouse F9 cells assessed by measuring secreted plasminogen activator activity after 3 days; type: functional, cell-based; conditions: F9, 72 h, read-out: IC50 (the source's name)
Trachea = assay: Reversal of keratinization in vitamin A-deficient hamster trachea after 10 days by TOC assay; type: functional, tissue-based; conditions: Cricetinae, 240 h
Mus musculus = assay: Inhibition of TPA-induced ornithine decarboxylase in mouse dorsal epidermis applied topically after 1 hr; type: functional
KG-1 [14] = assay: Inhibition of cell proliferation in retinoid-resistant KG1 cells after 48 hrs; type: functional, cell-based; conditions: Homo sapiens, KG-1, 48 h; how it was run: as §3
KG-1 [15] = assay: Inhibition of cell proliferation of KG1 cells; type: functional, cell-based; conditions: Homo sapiens; how it was run: as §3
[16] = biological target: T2, Tyrosine-protein phosphatase non-receptor type 11 (Homo sapiens, UniProt Q06124); assay: Inhibition of SHP2 PTP by fluorescence spectroscopy
T2 sequence (Q06124 whole entry): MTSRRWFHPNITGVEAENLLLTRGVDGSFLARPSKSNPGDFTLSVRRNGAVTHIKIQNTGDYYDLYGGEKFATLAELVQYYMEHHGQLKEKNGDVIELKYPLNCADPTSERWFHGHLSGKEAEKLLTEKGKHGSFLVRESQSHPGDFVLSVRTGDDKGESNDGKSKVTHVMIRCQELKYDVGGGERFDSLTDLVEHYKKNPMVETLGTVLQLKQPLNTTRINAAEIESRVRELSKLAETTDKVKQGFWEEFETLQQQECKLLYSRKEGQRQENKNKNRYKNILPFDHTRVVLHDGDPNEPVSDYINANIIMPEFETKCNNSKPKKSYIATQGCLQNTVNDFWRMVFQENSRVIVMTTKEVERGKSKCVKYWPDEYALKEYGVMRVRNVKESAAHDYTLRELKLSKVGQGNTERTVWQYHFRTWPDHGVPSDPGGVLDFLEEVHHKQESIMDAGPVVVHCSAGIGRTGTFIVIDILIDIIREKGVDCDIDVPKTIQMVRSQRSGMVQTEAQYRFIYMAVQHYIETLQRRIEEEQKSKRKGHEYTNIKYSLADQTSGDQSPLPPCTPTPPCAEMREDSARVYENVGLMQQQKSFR

[17] = biological target: Receptor-type tyrosine-protein phosphatase C, CD45 (Homo sapiens) (UniProt P08575); assay: Inhibition of CD45 PTP at 10 uM relative to control by fluorescence spectrometry
HL60R = assay: (§4) Induction of apoptosis in tran-RA-resistant HL60R cells at 1 uM after 24 hrs; type: functional; conditions: Homo sapiens
[18] = as §4; type: functional, Homo sapiens
MDA-MB-231 [19] = assay: Induction of apoptosis in retinoid-resistant MDA-MB-231 cells at 1 uM after 96 hrs; type: functional, Homo sapiens; how it was run: as §2

Sequence of Receptor-type tyrosine-protein phosphatase C, CD45 (Homo sapiens) (P08575 whole entry, looked up): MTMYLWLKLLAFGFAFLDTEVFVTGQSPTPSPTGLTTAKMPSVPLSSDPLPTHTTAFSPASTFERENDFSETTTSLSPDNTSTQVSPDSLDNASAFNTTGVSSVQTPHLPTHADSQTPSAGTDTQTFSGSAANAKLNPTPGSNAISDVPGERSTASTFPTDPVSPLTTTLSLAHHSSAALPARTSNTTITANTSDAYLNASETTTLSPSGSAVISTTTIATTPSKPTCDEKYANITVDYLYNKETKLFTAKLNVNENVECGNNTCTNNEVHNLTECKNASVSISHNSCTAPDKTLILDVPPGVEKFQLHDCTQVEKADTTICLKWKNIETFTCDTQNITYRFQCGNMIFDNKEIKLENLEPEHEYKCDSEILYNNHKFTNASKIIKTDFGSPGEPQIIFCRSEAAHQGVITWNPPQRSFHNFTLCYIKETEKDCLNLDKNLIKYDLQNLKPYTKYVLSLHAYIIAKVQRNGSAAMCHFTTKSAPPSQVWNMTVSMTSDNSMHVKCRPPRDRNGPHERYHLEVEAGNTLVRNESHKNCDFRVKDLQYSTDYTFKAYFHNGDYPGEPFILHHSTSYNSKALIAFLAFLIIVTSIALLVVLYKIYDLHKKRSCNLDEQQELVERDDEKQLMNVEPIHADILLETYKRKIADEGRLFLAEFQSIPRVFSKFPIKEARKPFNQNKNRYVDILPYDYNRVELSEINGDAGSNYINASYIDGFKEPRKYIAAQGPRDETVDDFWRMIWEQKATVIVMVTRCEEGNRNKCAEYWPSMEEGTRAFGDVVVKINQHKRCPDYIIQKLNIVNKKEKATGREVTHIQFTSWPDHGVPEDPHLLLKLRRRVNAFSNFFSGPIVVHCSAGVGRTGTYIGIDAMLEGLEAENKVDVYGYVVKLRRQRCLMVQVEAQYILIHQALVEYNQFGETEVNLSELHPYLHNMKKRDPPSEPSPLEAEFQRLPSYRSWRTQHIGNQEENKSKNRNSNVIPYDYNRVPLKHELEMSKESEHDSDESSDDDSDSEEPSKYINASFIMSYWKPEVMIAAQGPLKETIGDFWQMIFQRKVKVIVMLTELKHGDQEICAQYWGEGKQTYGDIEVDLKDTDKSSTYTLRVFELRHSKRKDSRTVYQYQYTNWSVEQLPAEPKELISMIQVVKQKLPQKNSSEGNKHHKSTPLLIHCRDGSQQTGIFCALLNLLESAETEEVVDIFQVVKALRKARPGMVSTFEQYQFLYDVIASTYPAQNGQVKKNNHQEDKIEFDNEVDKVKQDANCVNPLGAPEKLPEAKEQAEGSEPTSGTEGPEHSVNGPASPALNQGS

IC50 (MDA-MB-231 [5])	IC50 (DU-145 [6])	SMILES	IC50 [1]	inhibition at 0.5 µM [2]	inhibition at 1 µM (MDA-MB-231 [3])	Activity (KG-1 [7])	IC50 [8]	inhibition at 1 µM (DU-145 [9])	inhibition at 5 µM (KG-1 [10])	inhibition at 1 µM [11]	Activity (KG-1 [12])	inhibition at 1 µM (KG-1 [13])	IC50 (KG-1 [14])	further results
		O=C(O)c1ccc2c(Cl)c(-c3ccc(O)c(C45CC6CC(CC(C6)C4)C5)c3)ccc2c1	0.5 µM	45%										
24 µM	15 µM	O=C1NC(=O)/C(=C/C=C/c2ccc(-c3ccc(O)c(C45CC6CC(CC(C6)C4)C5)c3)c(Cl)c2)S1			0%	2%	23 µM	0%	2%	2%	2%	0%		Activity [4]: 69%
		CC1(C)CCC(C)(C)c2cc(/C(=N\O)c3ccc4cc(C(=O)O)ccc4c3)ccc21		30%										
		Cc1c(-c2ccc3c(c2)C(C)(C)CCC3(C)C)ccc2cc(C(=O)O)ccc12												EC50 (F9): 0.003 µM; IC50 (Trachea): 80 pM; ID50 (Mus musculus): 66 nmol
21 µM	14 µM	Oc1ccc(-c2ccc(/C=C/c3nnn[nH]3)cc2Cl)cc1C12CC3CC(CC(C3)C1)C2			0%	10%	16 µM	0%	31%	3%	12%	0%	13 µM	
19 µM	7 µM	OB(O)/C=C/c1ccc(-c2ccc(O)c(C34CC5CC(CC(C5)C3)C4)c2)c(Cl)c1			3%	4%	7.2 µM	2%	0%	0%	4%	0%	> 5 µM	Activity [4]: 0%; IC50 (KG-1 [15]): > 5 µM
		Oc1ccc2cc(-c3ccc(O)c(C45CC6CC(CC(C6)C4)C5)c3)ccc2c1	> 0.5 µM	15%										
		CC1(C)CCC(C)(C)c2cc(-c3ccc4cc(C(=O)O)ccc4c3)ccc21												EC50 (F9): 0.001 µM; IC50 (Trachea): 7 pM; ID50 (Mus musculus): 2 nmol
		CC(=O)NCCCOc1cc(/C=C/C(=O)O)ccc1-c1ccc(O)c(C23CC4CC(CC(C4)C2)C3)c1												Activity [4]: 72%
14 µM	7.8 µM	O=CC(=O)/C=C/c1ccc(-c2ccc(O)c(C34CC5CC(CC(C5)C3)C4)c2)c(Cl)c1			0%	5%	7 µM	0%	38%	7%	6%	11%	10 µM	
		Cc1c(-c2ccc(O)c(C34CC5CC(CC(C5)C3)C4)c2)ccc2cc(C(=O)O)ccc12									73%			Activity at 1 µM (KG-1 [7]; Homo sapiens, KG-1, 48 h): 51%
		CC1=C(/C=C/C(C)=C/C=C/C(C)=C/C(=O)O)C(C)(C)CCC1 [TRETINOIN]	> 0.5 µM	10%										IC50 (Trachea): 10 pM; ID50 (Mus musculus): 0.19 nmol
71 µM	52 µM	Oc1ccc(-c2ccc(-c3nnn[nH]3)cc2Cl)cc1C12CC3CC(CC(C3)C1)C2			0%	2%	14 µM	0%	21%	3%	2%	13%	> 5 µM	IC50 [16]: 1.3 µM; inhibition [17]: 46%
		O=C(O)c1ccc2ccc(-c3ccc(O)c(C45CC6CC(CC(C6)C4)C5)c3)cc2c1	> 0.5 µM	15%										Activity (HL60R): inactive
> 10 µM	> 10 µM	N#CC(C#N)=Cc1ccc(-c2ccc(O)c(C34CC5CC(CC(C5)C3)C4)c2)c(Cl)c1			0%	0%	> 10 µM	4%	0%	0%	3%	0%	> 5 µM	IC50 (KG-1 [15]): > 5 µM
> 5 µM	> 5 µM	CCOP(=O)(O)/C=C/c1ccc(-c2ccc(O)c(C34CC5CC(CC(C5)C3)C4)c2)c(Cl)c1			3%	0%	> 5 µM	3%	0%	2%	0%	0%	> 5 µM	
		CC1(C)CCC(C)(C)c2cc(-c3ccc(/C=C/C(=O)O)cc3)ccc21												EC50 (F9): 0.0003 µM; IC50 (Trachea): 320 pM; ID50 (Mus musculus): 7.5 nmol
		O=C(O)/C=C/c1ccc(-c2ccc(O)c(C34CC5CC(CC(C5)C3)C4)c2)cc1 [ADAROTENE]	0.1 µM	90%										inhibition [17]: 84%
		O=C(O)c1ccc2cc(-c3ccc(O)c(C45CC6CC(CC(C6)C4)C5)c3)ccc2c1 [O-DEMETHYLATED ADAPALENE]	0.3 µM											Activity [4]: 53%; Activity [18]: 98%; Activity (MDA-MB-231 [19]): 46%; ID50 (Mus musculus): 66 nmol
6.3 µM	3.5 µM	O=C(/C=C/c1ccc(-c2ccc(O)c(C34CC5CC(CC(C5)C3)C4)c2)c(Cl)c1)NO			4%		9 µM	7%	0%	6%	4%	0%	> 5 µM	Activity [4]: 7%; IC50 (KG-1 [15]): > 5 µM

Source: ChEMBL document CHEMBL1143670, “An adamantyl-substituted retinoid-derived molecule that inhibits cancer cell growth and angiogenesis by inducing apoptosis and binds to small heterodimer partner nuclear receptor: effects of modifying its carboxylate group on apoptosis, proliferation, and protein-tyrosine phosphatase activity” (J Med Chem, 2007)
